The source of these data is ChEMBL document CHEMBL1125103, “Structure-activity relationships for metal-labeled blood flow tracers: comparison of keto aldehyde bis(thiosemicarbazonato)copper(II) derivatives” (J Med Chem, 1990).

Data set [1] can be described thus: Partition coefficient (logP). Type of data set: physicochemical. As to conditions: octanol/water. The procedure, abridged: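 1-Octanol (1 mL) and isotonic Tris buffer pH 7.0 (1 mL) vortexed with 1–5 μL of the 67Cu-labeled aqueous complex, then centrifuged at >1200g for 5 min. Both phases were gamma counted in a window on the 185 keV peak. P = counts per g octanol / counts per g water. The octanol phase was re-extracted; the value is from the second and third extractions, mean of six measurements.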

The species named for data set [2] is Rattus norvegicus. Kind of data set: Myocardial levels of tracer copper in rats 1 min after injection into the femoral vein. The class given is functional, organism-based. As to conditions: Myocardium. The procedure, abridged: (§1)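 Copper-67 bis(thiosemicarbazone) complex, 0.2 mL (1–3 μCi) in 5–10% ethanol, injected with a 27-gauge needle into the exposed femoral vein of ether-anesthetized Sprague-Dawley rats (generally 175–225 g). Dose was set by weighing the syringe. Rats were killed by decapitation; organs were excised, blotted and weighed, and counted for 67Cu by gamma counting against a diluted standard dose. Values are percent injected dose per organ, with blood volume taken as 7% of body mass. Generally four rats per time point; mean ± SD.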

The species named for data set [3] is Rattus norvegicus. Kind of data set: Myocardial levels of tracer copper in rats 2 hr after injection into the femoral vein. As to conditions: Myocardium. The class given is functional, organism-based. The procedure, abridged:
as §1

Data set [4] is filed under the species Rattus norvegicus. Kind of data set: Kidney levels of tracer copper in rats 2 hr after injection into the femoral vein. Type of data set: functional, organism-based. The procedure, abridged:
as §1

The species entered for data set [5] is Rattus norvegicus. Nature of the data set: Liver levels of tracer copper in rats 1 min after injection into the femoral vein. The class given is functional, organism-based. The procedure, abridged:
as §1

For data set [6], the species on record is Rattus norvegicus. Nature of the data set: Pulmonary levels of tracer copper in rats 1 min after injection into the femoral vein. Type of data set: functional, organism-based. The procedure, abridged: as §1
For data set [7], the species on record is Rattus norvegicus. Nature of the data set: Pulmonary levels of tracer copper in rats 2 hr after injection into the femoral vein. Type of data set: functional, organism-based. The procedure, abridged: as §1
The species entered for data set [8] is Rattus norvegicus. Nature of the data set: Pulmonary levels of tracer copper in rats 5 min after injection into the femoral vein. The class given is functional, organism-based. The procedure, abridged: as §1
Data set [9] is filed under the species Rattus norvegicus. Kind of data set: Liver levels of tracer copper in rats 5 min after injection into the femoral vein. Type of data set: functional, organism-based. The procedure, abridged: as §1
Data set [10] is filed under the species Rattus norvegicus. Nature of the data set: Liver levels of tracer copper in rats 2 hr after injection into the femoral vein. Type of data set: functional, organism-based. The procedure, abridged:
as §1

The species named for data set [11] is Rattus norvegicus. Nature of the data set: (§2) Blood levels of tracer copper in rats 5 min after injection into the femoral vein. The class given is functional, organism-based. The procedure, abridged: as §1
For data set [12], the species on record is Rattus norvegicus. Kind of data set: Blood levels of tracer copper in rats 1 min after injection into the femoral vein. The class given is functional, organism-based. The procedure, abridged: as §1
For data set [13], the species on record is Rattus norvegicus. Nature of the data set: Blood levels of tracer copper in rats 2 hr after injection into the femoral vein. The class given is functional, organism-based. The procedure, abridged: as §1
Data set [14] is filed under the species Rattus norvegicus. The data set is described as §2. The class given is functional, organism-based. The procedure, abridged: as §1
The source holds these as a separate data set.

For data set [15], the species on record is Rattus norvegicus. Kind of data set: Brain levels of tracer copper in rats 1 min after injection into the femoral vein. Type of data set: functional, organism-based. The procedure, abridged: as §1
The species entered for data set [16] is Rattus norvegicus. Nature of the data set: Brain levels of tracer copper in rats 2 hr after injection into the femoral vein. Type of data set: functional, organism-based. The procedure, abridged:
as §1

The species entered for data set [17] is Rattus norvegicus. Nature of the data set: Brain levels of tracer copper in rats 5 min after injection into the femoral vein. Type of data set: functional, organism-based. The procedure, abridged:
as §1

The species named for data set [18] is Rattus norvegicus. Kind of data set: Kidney levels of tracer copper in rats 1 min after injection into the femoral vein. Type of data set: functional, organism-based. The procedure, abridged:
as §1

The species named for data set [19] is Rattus norvegicus. Kind of data set: Myocardial levels of tracer copper in rats 5 min after injection into the femoral vein. Type of data set: functional, organism-based. As to conditions: Myocardium. The procedure, abridged:
as §1

Data set [20] is filed under the species Rattus norvegicus. Nature of the data set: Kidney levels of tracer copper in rats 5 min after injection into the femoral vein. The class given is functional, organism-based. The procedure, abridged: as §1

In the case of “Propyl glyoxal bis(thiosemicarbazone)(67Cu-n-PrTS) [listing 1 of 2 here]”, the lipophilicity (logP) – broadly, a log measure of how a compound divides between an organic and an aqueous phase – in [1] is on record as 1.78.

“Propyl glyoxal bis(thiosemicarbazone)(67Cu-n-PrTS) [listing 2 of 2 here]”: the Injected dose in the data set listed under Rattus norvegicus [2] is 3.9%; in the data set filed under Rattus norvegicus [3] it was 3.5%; in the data set filed under Rattus norvegicus [4], 3.6%; in the data set filed under Rattus norvegicus [5], 11.5%; in the data set listed under Rattus norvegicus [6], 13.1%; in the data set filed under Rattus norvegicus [7], 5.2%. Further, the Injected dose was found to be 9.6% in the data set listed under Rattus norvegicus [8]; 13.7% in the data set listed under Rattus norvegicus [9]; 17.3% in the data set filed under Rattus norvegicus [10]; 8.9% in the data set filed under Rattus norvegicus [11]; 15.2% in the data set listed under Rattus norvegicus [12]; 8.5% in the data set filed under Rattus norvegicus [13]. The Injected dose in the data set listed under Rattus norvegicus [14] was 8.9%; in the data set filed under Rattus norvegicus [15], 1.45%; in the data set listed under Rattus norvegicus [16] it was 1.79%; in the data set listed under Rattus norvegicus [17], 1.27%; in the data set listed under Rattus norvegicus [18], 2.8%; in the data set listed under Rattus norvegicus [19] it was 3%. In the data set filed under Rattus norvegicus [20], the Injected dose turned out to be 2.8%.
